This is an account of results in ChEMBL document CHEMBL1933027, “Time-dependent botulinum neurotoxin serotype A metalloprotease inhibitors” (Bioorg Med Chem, 2011).

Assay [1] has as its target T1, Botulinum neurotoxin type A (Clostridium botulinum, UniProt P0DPI0). The assay can be described thus: Inhibition of Clostridium botulinum BoNT/A light chain-mediated SNAP-25 substrate cleavage after 40 mins by FRET assay. Put shortly:
(§1)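 Recombinant BoNT/A LC at 2 nM was incubated with 20 μM SNAP-25 peptide (AA 187–203, DnpK/daciaC-labelled) for 40 min at 37 °C. Cleaved-substrate fluorescence was read at 485 nm with excitation at 398 nm. IC50 is the compound concentration giving 50% inhibition, averaged over two experiments.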

The next assay addresses T2, Lethal factor (Bacillus anthracis, UniProt P15917).
T2 sequence (P15917 whole entry): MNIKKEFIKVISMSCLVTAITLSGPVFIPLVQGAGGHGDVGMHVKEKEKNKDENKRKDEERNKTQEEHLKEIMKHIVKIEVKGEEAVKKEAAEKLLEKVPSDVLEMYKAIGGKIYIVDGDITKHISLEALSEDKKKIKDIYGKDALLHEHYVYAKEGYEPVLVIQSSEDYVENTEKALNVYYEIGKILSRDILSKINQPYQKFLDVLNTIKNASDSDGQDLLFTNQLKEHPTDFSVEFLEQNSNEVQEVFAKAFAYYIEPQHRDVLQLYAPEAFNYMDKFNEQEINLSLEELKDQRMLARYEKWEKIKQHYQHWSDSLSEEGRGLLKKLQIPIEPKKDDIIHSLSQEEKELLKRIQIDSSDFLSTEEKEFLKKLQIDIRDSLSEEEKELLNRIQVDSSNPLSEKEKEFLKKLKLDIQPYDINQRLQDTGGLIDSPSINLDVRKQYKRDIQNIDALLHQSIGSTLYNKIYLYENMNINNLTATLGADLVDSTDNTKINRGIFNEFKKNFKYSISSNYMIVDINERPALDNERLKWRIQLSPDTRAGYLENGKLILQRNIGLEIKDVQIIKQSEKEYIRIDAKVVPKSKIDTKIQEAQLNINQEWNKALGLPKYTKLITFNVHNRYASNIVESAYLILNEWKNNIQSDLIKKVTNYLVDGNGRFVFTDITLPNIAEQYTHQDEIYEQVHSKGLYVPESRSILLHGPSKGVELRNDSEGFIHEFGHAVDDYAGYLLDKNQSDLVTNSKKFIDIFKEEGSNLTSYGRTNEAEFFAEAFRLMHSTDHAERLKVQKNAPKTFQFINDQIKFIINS
The assay can be described thus: Inhibition of Bacillus anthracis lethal factor using MCA-KKVYPYPME[dnp]Kamide peptide substrate after 30 mins by FRET assay.

The target in assay [2] is Botulinum neurotoxin type A (Clostridium botulinum) (UniProt P0DPI0). Put plainly: Inhibition of clostridium botulinum BoNT/A-mediated SNAP-25 substrate cleavage in chicken neurons at 30 uM preincubated for 15 mins before substrate addition.
Chain of Botulinum neurotoxin type A (Clostridium botulinum) (P0DPI0 2-448 limits assumed): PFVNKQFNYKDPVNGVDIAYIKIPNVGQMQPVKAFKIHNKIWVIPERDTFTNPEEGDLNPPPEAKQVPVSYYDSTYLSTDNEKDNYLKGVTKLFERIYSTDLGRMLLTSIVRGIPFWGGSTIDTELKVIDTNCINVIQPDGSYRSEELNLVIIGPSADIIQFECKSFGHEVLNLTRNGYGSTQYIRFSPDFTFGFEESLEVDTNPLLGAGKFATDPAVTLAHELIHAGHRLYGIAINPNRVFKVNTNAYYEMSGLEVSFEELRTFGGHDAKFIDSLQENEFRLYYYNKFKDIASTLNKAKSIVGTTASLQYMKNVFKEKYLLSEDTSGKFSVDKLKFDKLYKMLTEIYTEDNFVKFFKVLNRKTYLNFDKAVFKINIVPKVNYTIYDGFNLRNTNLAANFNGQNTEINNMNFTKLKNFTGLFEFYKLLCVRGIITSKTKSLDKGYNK
Assay [3] has as its target T1, Botulinum neurotoxin type A. Put plainly: Inhibition of Clostridium botulinum botulinum neurotoxin type A light chain. Put shortly:
as §1

The target in assay [4] is T3, Lethal factor (Bacillus anthracis) (UniProt P15917).
T3 sequence (whole entry): T2 sequence (P15917 whole entry)
The assay can be described thus: Inhibition of Bacillus anthracis lethal factor using MCA-KKVYPYPME[dnp]Kamide peptide substrate at 100 uM after 30 mins by FRET assay.

Peptide text beside a SMILES is read from it. * marks the point of attachment. X1 = O=C(C(S)Cc1ccccc1)* Bounds are passed on as bounds.

T1 sequence (P0DPI0 2-448 limits assumed): as above

A word on the IC50: it is the concentration at which inhibition is half-maximal. Low values mean higher potency, high ones lower potency. Regarding `N#C/C(=C\c1c[nH]c2cccc([N+](=O)[O-])c12)c1nc2ccccc2[nH]1`, the IC50 (in assay [1]; on Lethal factor) was over 100 µM in each case.

`COc1cc(/C=C(\C#N)c2nc3ccccc3[nH]2)cc(Cl)c1O`: the IC50 in assay [1] was 59 µM; on Lethal factor, over 100 µM.

Turning to `Cc1ccc(/C=C(\C#N)c2nc3ccccc3[nH]2)s1`, the IC50 (in assay [1]; on Lethal factor) was over 100 µM each time.

As for `N#C/C(=C\c1cccs1)c1nc2ccccc2[nH]1`, the IC50 (in assay [1]; on Lethal factor) was over 100 µM throughout.

`N#C/C(=C\c1ccc(-c2cccs2)s1)c1nc2ccccc2s1`: the 50% inhibitory concentration (IC50) (in assay [1]; against Lethal factor) was over 100 µM each time.

For `COc1ccc(/C=C(\C#N)c2nc3ccccc3[nH]2)cc1Cl`, the 50% inhibitory concentration (IC50) (in assay [1]; against Lethal factor) was over 100 µM in each case.

`COc1ccc(/C=C(\C#N)c2nc3ccccc3[nH]2)cc1F`: the IC50 (in assay [1]; against Lethal factor) was over 100 µM throughout.

`N#C/C(=C\c1ccc(-c2cccs2)s1)c1nc2ccccc2o1` returned an IC50 in assay [1] of over 100 µM.

With `N#C/C(=C\c1ccc(-c2cccs2)s1)c1cc2ccccc2[nH]1`, the IC50 (in assay [1]; at Lethal factor) was over 100 µM in each case.

For `Cc1c(/C=C(\C#N)c2nc3ccccc3[nH]2)sc2ccccc12`, the IC50 (in assay [1]; on Lethal factor) was over 100 µM each time.

A word on the inhibition: it is how much of the control response was suppressed. Lower therefore signals little suppression. Consider `N=C(N)c1ccc(Oc2ccc(-c3cc4ccc(C(=N)N)cc4[nH]3)cc2)cc1`, for which the inhibition in assay [2] came out at 42%.

For the compound `N#C/C(=C\c1ccc(-c2ccco2)s1)c1nc2ccccc2[nH]1`, the IC50 in assay [1] was 59 µM; against Lethal factor, over 100 µM.

For orientation: Ki means the dissociation constant of the complex between target and ligand, obtained from inhibition or displacement. The low end stands for a stronger hold on the target, the high end for a looser hold on the target. `CSCC[C@H](NC(=O)[C@H](CCCCN)NC(=O)[C@@H](NC(=O)[C@H](C)NC(=O)[C@H](CCCNC(=N)N)NC(=O)C(S)Cc1ccccc1)[C@@H](C)O)C(=O)N[C@@H](CC(C)C)C(=O)O` (stereo partly drawn) (X1-RATKML-OH) came in with an inhibition constant (Ki) in assay [3] of 0.33 µM.

As to `COc1ccc(/C=C(\C#N)c2nc3ccccc3[nH]2)cc1OC`, the IC50 (in assay [1]; on Lethal factor) was over 100 µM each time.

On to `COc1ccc(/C=C(\C#N)c2nc3ccccc3[nH]2)cc1Br`, for which the IC50 (in assay [1]; against Lethal factor) was over 100 µM in each case.

Regarding `N#C/C(=C\c1ccc(-c2cccs2)s1)c1ccc2ccccc2n1`, the IC50 (in assay [1]; against Lethal factor) was over 100 µM throughout.

Turning to `N#C/C(=C\c1ccc(-c2cccs2)o1)c1nc2ccccc2[nH]1`, the IC50 (in assay [1]; against Lethal factor) was over 100 µM in each case.

Turning to `N#C/C(=C\c1c(Cl)ncnc1Cl)c1nc2ccccc2[nH]1`, the IC50 on Lethal factor was over 100 µM.

`N#C/C(=C\c1c[nH]c2c1ccc1ccccc12)c1nc2ccccc2[nH]1`: the IC50 (in assay [1]; against Lethal factor) was over 100 µM in each case.

Take `N#C/C(=C\c1ccc(-c2ccccc2)cc1)c1nc2ccccc2[nH]1`: the half-inhibitory concentration (IC50) in assay [1] is 86 µM; on Lethal factor, over 100 µM.

Regarding `Cn1c(/C(C#N)=C/c2ccc(-c3cccs3)s2)[n+](C)c2ccccc21`, the half-maximal inhibitory concentration (IC50) in assay [1] is over 100 µM.

Regarding `N#C/C(=C\c1cc(-c2ccccc2)cnc1Cl)c1nc2ccccc2[nH]1`, the half-inhibitory concentration (IC50) (in assay [1]; on Lethal factor) was over 100 µM each time.

With `Cc1cc(/C=C(\C#N)c2nc3ccccc3[nH]2)sc1C`, the IC50 (in assay [1]; against Lethal factor) was over 100 µM in each case.

The compound `N#C/C(=C\c1c[nH]c2ccc(Br)cc12)c1nc2ccccc2[nH]1` registered an IC50 in assay [1] of over 100 µM. This compound also gave an inhibition in assay [4] of 60%.
